Results taken from ChEMBL document CHEMBL1124353, “(R)- and (S)-5,6,7,8-tetrahydro-1-hydroxy-N,N-dipropyl-9H-benzocyclohepten- 8-ylamine. Stereoselective interactions with 5-HT1A receptors in the brain” (J Med Chem, 1989).

Key:
[1] = system: Rattus norvegicus; assay: In vivo accumulation of dopamine in striatum of rat brain at 3.2 umol/Kg; format: functional
Method in brief: (§1)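 Nonreserpinised male Sprague–Dawley rats (180–220 g) given drug as hydrochloride sc in saline, 30 min before aromatic L-amino acid decarboxylase inhibitor NSD 1015; killed 30 min after NSD 1015. Striatum and limbic system (rhinal fissure landmark) dissected. 5-HTP or DOPA measured by ion-pair reversed-phase HPLC with electrochemical detection, ng/g; means ± SEM, n = 3–7 per dose group, Dunnett's test vs control.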

[2] = system: Rattus norvegicus; assay: In vivo accumulation of 5-HTP in limbic of rat brain for following at 10 umol/Kg; format: functional; method in brief: as §1
[3] = system: Rattus norvegicus; assay: In vivo accumulation 5-HTP in striatum of rat brain at 3.2 umol/Kg; format: functional; method in brief: as §1
[4] = system: Rattus norvegicus; assay: In vivo accumulations of dopamine in limbic of rat brain for at 3.2 umol/Kg; format: functional; method in brief: as §1
[5] = system: Rattus norvegicus; assay: In vivo accumulation of 5-HTP in limbic of rat brain for following at 32 umol/kg reserpine pretreatment; format: functional
Method in brief: (§2)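 Male Sprague–Dawley rats pretreated with reserpine (8 μmol/kg, 4 h before), then given drug sc as hydrochloride in saline 30 min before NSD 1015 decarboxylase inhibition; killed 30 min later. Striatal and limbic 5-HTP or DOPA determined by ion-pair reversed-phase HPLC with electrochemical detection, ng/g; means ± SEM, n = 3–7; Dunnett's test vs reserpinised controls.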

[6] = target: T1, 5-hydroxytryptamine receptor 1A (Rattus norvegicus, UniProt P19327); assay: Affinity for 5-hydroxytryptamine 1A receptor site
T1 sequence (P19327 whole entry): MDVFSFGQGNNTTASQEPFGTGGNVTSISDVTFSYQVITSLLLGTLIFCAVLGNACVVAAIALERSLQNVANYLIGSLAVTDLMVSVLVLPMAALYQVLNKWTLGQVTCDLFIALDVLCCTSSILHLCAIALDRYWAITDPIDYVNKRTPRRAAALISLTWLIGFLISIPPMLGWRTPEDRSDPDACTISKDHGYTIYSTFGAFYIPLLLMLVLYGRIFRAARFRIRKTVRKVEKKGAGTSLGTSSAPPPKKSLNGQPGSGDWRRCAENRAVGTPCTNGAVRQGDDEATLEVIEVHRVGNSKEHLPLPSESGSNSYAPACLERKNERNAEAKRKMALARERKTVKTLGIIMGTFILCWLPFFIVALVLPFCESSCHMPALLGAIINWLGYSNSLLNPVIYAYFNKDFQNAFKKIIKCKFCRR
Method in brief: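 Rat (male Sprague–Dawley) cortex plus hippocampus homogenised in 50 mM Tris-HCl with 4.0 mM CaCl2 and 5.7 mM ascorbate, pH 7.5, washed, pooled (≥6 rats), pargyline 10 μM pretreated. Incubated at 37 °C for 10 min with 2 nM [3H]-8-OH-DPAT and 1–300 nM competitor. Filtered, scintillation counted; 10 μM 5-HT defines nonspecific binding. Ki from nonlinear least-squares using Kd 1.4 nM.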

[7] = system: Rattus norvegicus; assay: In vivo accumulation 5-HTP in striatum of rat brain striatum at 32 umol/kg reserpine pretreatment; format: functional; method in brief: as §2
[8] = system: Rattus norvegicus; assay: In vivo accumulation of dopamine in striatum of rat brain at 10 umol/Kg; format: functional; method in brief: as §1
[9] = system: Rattus norvegicus; assay: In vivo accumulation of 5-HTP in limbic of rat brain at 3.2 umol/Kg; format: functional; method in brief: as §1
[10] = system: Rattus norvegicus; assay: In vivo accumulations of dopamine in limbic of rat brain at 10 umol/Kg; format: functional; method in brief: as §1
[11] = system: Rattus norvegicus; assay: In vivo accumulation of dopamine in striatum of rat brain at 32 umol/kg with reserpine pretreatment; format: functional; method in brief: as §2
[12] = system: Rattus norvegicus; assay: In vivo accumulation 5-HTP in striatum of rat brain at 10 umol/Kg; format: functional; method in brief: as §1
[13] = system: Rattus norvegicus; assay: In vivo accumulation of dopamine in striatum of rat brain at 32 umol/Kg; format: functional; method in brief: as §1
[14] = system: Rattus norvegicus; assay: In vivo accumulations of dopamine in limbic of rat brain at 32 umol/Kg; format: functional; method in brief: as §1
[15] = system: Rattus norvegicus; assay: In vivo accumulation 5-HTP in striatum of rat brain striatum at 32 umol/Kg; format: functional; method in brief: as §1
[16] = system: Rattus norvegicus; assay: In vivo accumulation of 5-HTP in limbic of rat brain for following at 32 umol/Kg; format: functional; method in brief: as §1

Row | Compound | Dose [1] | Dose [2] | Dose [3] | Dose [4] | Dose [5] | Ki [6] | Dose [7] | Dose [8] | Dose [9] | Dose [10] | Dose [11] | Dose [12] | Dose [13] | Dose [14] | Dose [15] | Dose [16]
1 | CCCN(CCC)[C@H]1CCCc2cccc(O)c2C1 | 1003 µM/kg | 170 µM/kg | 110 µM/kg | 331 µM/kg | 154 µM/kg | > 300 nM | 74 µM/kg | 830 µM/kg | 194 µM/kg | 381 µM/kg | 1934 µM/kg | 98 µM/kg |  |  |  | 
2 | CCCN(CCC)[C@@H]1CCCc2cccc(O)c2C1 | 1068 µM/kg | 122 µM/kg |  | 408 µM/kg |  | 29.7 nM |  | 919 µM/kg | 132 µM/kg | 314 µM/kg |  | 60 µM/kg | 1035 µM/kg | 437 µM/kg | 54 µM/kg | 76 µM/kg
